Experimental data from ChEMBL document CHEMBL1123346, “Pyrimidinones. 3. N-substituted 6-phenylpyrimidinones and pyrimidinediones with diuretic/hypotensive and antiinflammatory activity” (J Med Chem, 1986).
Values belong to the compound of their own block, whether it stands above or below them.

Key:
[1] = system: Rattus norvegicus; experiment: Blood pressure change in rats after oral administration of 50 mg/kg dose after 24 hours; format: functional
Procedure, shortened: (§1)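 Restrained female Sprague–Dawley rats with indwelling aortic cannulas exteriorized at the nape; direct arterial pressure via transducer, mean pressure by electrical integration of phasic pressure. Readings before and 4 and 24 h after oral dosing (carboxymethylcellulose suspension, 10 mL/kg). Value is change in mean arterial pressure, averaged over two animals.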

[2] = system: Rattus norvegicus; experiment: Blood pressure change in rats after oral administration of 50 mg/kg dose after 4 hours; format: functional; procedure, shortened: as §1
[3] = organism: Rattus norvegicus; experiment: Diuretic activity in rats; format: functional, Urine
Procedure, shortened: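 Male rats (~160 g) fasted 24 h, water withheld 1.5 h, both withheld during test. Gavage 25 mL/kg 0.9% saline with 0.5% carboxymethylcellulose containing compound at 40 mg/kg; urine collected 5 h in metabolism cages. Two-stage test, T/C urine volume per stage; active if product of stage T/Cs ≥3.34.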

[4] = system: Rattus norvegicus; experiment: Inhibition of RPAR administered perorally at 50 mg/kg dose; format: functional; conditions: route oral
Procedure, shortened: (§2)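 Male Wistar rats (180-200 g), 5-10/group, dosed orally (water with Tween-80 suspension) 1 h before iv sensitization with 1 mg bovine serum albumin; 24-h fasted. 60 min later subplantar challenge with 200 µg anti-BSA in left hindpaw. Paw swelling by mercury displacement plethysmography at 2 h post-challenge.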

[5] = system: Rattus norvegicus; experiment: Inhibition of RPAR administered perorally at 100 mg/kg dose; format: functional; conditions: route oral; procedure, shortened: as §2
[6] = Sodium salt excretion in conscious rat at the dose of 0.3 mg/kg expressed as urinary excretion in treated rats/urinary excretion in control rats; format: ADME, organism-based, Urine; design: dose 0.3 mg/kg; conditions: in vivo
Procedure, shortened: (§3)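 Male rats (~160 g) fasted 24 h, water withheld 1.5 h; oral gavage of compound (0.3-100 mg/kg) in 25 mL/kg saline with 0.5% carboxymethylcellulose; 5 h urine collection in metabolism cages. Urine volume, Na+ and K+ (flame photometry) expressed as treated/control excretion ratio.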

[7] = Sodium salt excretion in conscious rat at the dose of 1.0 mg/kg expressed as urinary excretion in treated rats/urinary excretion in control rats; format: ADME, organism-based, Urine; design: dose 1 mg/kg; conditions: in vivo; procedure, shortened: as §3
[8] = Sodium salt excretion in conscious rat at the dose of 10 mg/kg expressed as urinary excretion in treated rats/urinary excretion in control rats; format: ADME, organism-based, Urine; design: dose 10 mg/kg; conditions: in vivo; procedure, shortened: as §3
[9] = system: Rattus norvegicus; experiment: Compound was tested for urinary volume excretion in conscious rat at the dose of 1.0 mg/kg expressed as urinary excretion in treated rats/urinary excretion in control rats; format: ADME, organism-based, Urine; design: dose 1 mg/kg; conditions: in vivo; procedure, shortened: as §3
[10] = Potassium salt excretion in conscious rat at the dose of 1.0 mg/kg expressed as urinary excretion in treated rats/urinary excretion in control rats; format: ADME, organism-based, Urine; design: dose 1 mg/kg; conditions: in vivo; procedure, shortened: as §3
[11] = Potassium salt excretion in conscious rat at the dose of 30 mg/kg expressed as urinary excretion in treated rats/urinary excretion in control rats; format: ADME, organism-based, Urine; design: dose 30 mg/kg; conditions: in vivo; procedure, shortened: as §3
[12] = Potassium salt excretion in conscious rat at the dose of 3.0 mg/kg expressed as urinary excretion in treated rats/urinary excretion in control rats; format: ADME, organism-based, Urine; design: dose 3 mg/kg; conditions: in vivo; procedure, shortened: as §3
[13] = system: Rattus norvegicus; experiment: Compound was tested for urinary volume excretion in conscious rat at the dose of 3.0 mg/kg expressed as urinary excretion in treated rats/urinary excretion in control rats; format: ADME, organism-based, Urine; design: dose 3 mg/kg; conditions: in vivo; procedure, shortened: as §3
[14] = Sodium salt excretion in conscious rat at the dose of 3.0 mg/kg expressed as urinary excretion in treated rats/urinary excretion in control rats; format: ADME, organism-based, Urine; design: dose 3 mg/kg; conditions: in vivo; procedure, shortened: as §3
[15] = system: Rattus norvegicus; experiment: Compound was tested for urinary volume excretion in conscious rat at the dose of 10 mg/kg expressed as urinary excretion in treated rats/urinary excretion in control rats; format: ADME, organism-based, Urine; design: dose 10 mg/kg; conditions: in vivo; procedure, shortened: as §3
[16] = system: Rattus norvegicus; experiment: Compound was tested for urinary volume excretion in conscious rat at the dose of 0.3 mg/kg expressed as urinary excretion in treated rats/urinary excretion in control rats; format: ADME, organism-based, Urine; design: dose 0.3 mg/kg; conditions: in vivo; procedure, shortened: as §3
[17] = Potassium salt excretion in conscious rat at the dose of 10 mg/kg expressed as urinary excretion in treated rats/urinary excretion in control rats; format: ADME, organism-based, Urine; design: dose 10 mg/kg; conditions: in vivo; procedure, shortened: as §3
[18] = system: Rattus norvegicus; experiment: Compound was tested for urinary volume excretion in conscious rat at the dose of 100 mg/kg expressed as urinary excretion in treated rats/urinary excretion in control rats; format: ADME, organism-based, Urine; design: dose 100 mg/kg; conditions: in vivo; procedure, shortened: as §3
[19] = Potassium salt excretion in conscious rat at the dose of 0.3 mg/kg expressed as urinary excretion in treated rats/urinary excretion in control rats; format: ADME, organism-based, Urine; design: dose 0.3 mg/kg; conditions: in vivo; procedure, shortened: as §3
[20] = Sodium salt excretion in conscious rat at the dose of 30 mg/kg expressed as urinary excretion in treated rats/urinary excretion in control rats; format: ADME, organism-based, Urine; design: dose 30 mg/kg; conditions: in vivo; procedure, shortened: as §3
[21] = system: Rattus norvegicus; experiment: Compound was tested for urinary volume excretion in conscious rat at the dose of 30 mg/kg expressed as urinary excretion in treated rats/urinary excretion in control rats; format: ADME, organism-based, Urine; design: dose 30 mg/kg; conditions: in vivo; procedure, shortened: as §3
[22] = Sodium salt excretion in conscious rat at the dose of 100 mg/kg expressed as urinary excretion in treated rats/urinary excretion in control rats; format: ADME, organism-based, Urine; design: dose 100 mg/kg; conditions: in vivo; procedure, shortened: as §3
[23] = Potassium salt excretion in conscious rat at the dose of 100 mg/kg expressed as urinary excretion in treated rats/urinary excretion in control rats; format: ADME, organism-based, Urine; design: dose 100 mg/kg; conditions: in vivo; procedure, shortened: as §3
[24] = system: Rattus norvegicus; experiment: Inhibition of RPAR administered perorally at 25 mg/kg dose; format: functional; conditions: route oral; procedure, shortened: as §2

SMILES: N=C(N)NCCN1CCCCCCC1 [GUANETHIDINE]
MABP change [1]: 9 mmHg | MABP change [2]: -16 mmHg

SMILES: C=CCn1c(N)nc(-c2ccccc2)c(I)c1=O
MABP change [1]: -10 mmHg | MABP change [2]: -6 mmHg | Diuretic activity [3]: 5.09

SMILES: Oc1nc(O)c(I)c(-c2ccccc2)n1
inhibition in vivo at 50 mg/kg [4]: 41% | inhibition in vivo at 100 mg/kg [5]: 48% | MABP change [1]: 11 mmHg | MABP change [2]: 7 mmHg | Diuretic activity [3]: 5.43

Na+ excretion [6]: 1.2 | Na+ excretion [7]: 1.2 | Na+ excretion [8]: 1.2 | Urinary volume [9]: 1 | K+ excretion [10]: 1 | K+ excretion [11]: 1.2 | K+ excretion [12]: 1 | Urinary volume [13]: 1.1 | Na+ excretion [14]: 1 | Urinary volume [15]: 1.2 | Urinary volume [16]: 0.9 | K+ excretion [17]: 0.9 | Urinary volume [18]: 2.1 | K+ excretion [19]: 1 | Na+ excretion [20]: 1.4 | Urinary volume [21]: 1.5 | Na+ excretion [22]: 1.9 | K+ excretion [23]: 1.8
SMILES: Oc1nc(O)c(Br)c(-c2ccccc2)n1
inhibition in vivo at 50 mg/kg [4]: 46% | inhibition in vivo at 100 mg/kg [5]: 58% | MABP change [1]: 5 mmHg | MABP change [2]: 6 mmHg | Diuretic activity [3]: 3.53

SMILES: CC(=O)Nc1nc(O)c(I)c(-c2ccccc2)n1
MABP change [1]: 9 mmHg | MABP change [2]: 3 mmHg

SMILES: Cn1c(-c2ccccc2)c(Br)c(=O)[nH]c1=O
inhibition in vivo at 50 mg/kg [4]: 43% | inhibition in vivo at 100 mg/kg [5]: 57% | inhibition in vivo at 25 mg/kg [24]: 22% | MABP change [1]: 1 mmHg | MABP change [2]: 1 mmHg

SMILES: Cn1c(=O)[nH]c(-c2ccccc2)c(Br)c1=O
MABP change [1]: 6 mmHg | MABP change [2]: -1 mmHg

Na+ excretion [6]: 1.1 | Na+ excretion [7]: 1.1 | Na+ excretion [8]: 1.1 | Urinary volume [9]: 0.9 | K+ excretion [10]: 1.2 | K+ excretion [11]: 1.7 | K+ excretion [12]: 1.1 | Urinary volume [13]: 0.8 | Na+ excretion [14]: 0.9 | Urinary volume [15]: 1.1 | Urinary volume [16]: 0.9 | K+ excretion [17]: 1.3 | Urinary volume [18]: 1.6 | K+ excretion [19]: 0.9 | Na+ excretion [20]: 1.6 | Urinary volume [21]: 1.6 | Na+ excretion [22]: 1.6 | K+ excretion [23]: 1.9
SMILES: Cn1c(-c2ccccc2)c(Cl)c(=O)[nH]c1=O
MABP change [1]: 2 mmHg | MABP change [2]: 2 mmHg | Diuretic activity [3]: 3.49

SMILES: Cn1c(=O)[nH]c(-c2ccccc2)c(I)c1=O
MABP change [1]: 4 mmHg | MABP change [2]: 1 mmHg

SMILES: Nc1nc(O)c(I)c(-c2ccccc2)n1
inhibition in vivo at 50 mg/kg [4]: 3% | inhibition in vivo at 100 mg/kg [5]: 8% | MABP change [1]: -12 mmHg | MABP change [2]: -7 mmHg

SMILES: CN(C)c1nc(O)c(Br)c(-c2ccccc2)n1
MABP change [1]: 2 mmHg | MABP change [2]: 1 mmHg

Na+ excretion [6]: 1.1 | Na+ excretion [7]: 1.2 | Na+ excretion [8]: 1.9 | Urinary volume [9]: 1.4 | K+ excretion [10]: 1.1 | K+ excretion [11]: 2.1 | K+ excretion [12]: 1.2 | Urinary volume [13]: 1.6 | Na+ excretion [14]: 1.6 | Urinary volume [15]: 2.2 | Urinary volume [16]: 1.3 | K+ excretion [17]: 1.4 | Urinary volume [18]: 2 | K+ excretion [19]: 1.1 | Na+ excretion [20]: 2.4 | Urinary volume [21]: 2.7 | Na+ excretion [22]: 2.7 | K+ excretion [23]: 1.6
SMILES: Cn1c(N)nc(-c2ccccc2)c(I)c1=O
inhibition in vivo at 50 mg/kg [4]: 30% | inhibition in vivo at 100 mg/kg [5]: 79% | inhibition in vivo at 25 mg/kg [24]: 18% | MABP change [1]: -13 mmHg | MABP change [2]: -6 mmHg | Diuretic activity [3]: 4.46

SMILES: Nc1nc(=O)c(Br)c(-c2ccccc2)n1O
MABP change [1]: -1 mmHg | MABP change [2]: 6 mmHg
